Results from ChEMBL document CHEMBL3526133, “Identifying a selective substrate and inhibitor pair for the evaluation of CYP2J2 activity” (Drug Metab Dispos, 2012).
Counter-ions that a name gives are not always drawn.

What was measured:
[1] = biological target: T1, CYP2J2 (Homo sapiens, UniProt P51589); test: in vitro
T1 sequence (P51589 whole entry): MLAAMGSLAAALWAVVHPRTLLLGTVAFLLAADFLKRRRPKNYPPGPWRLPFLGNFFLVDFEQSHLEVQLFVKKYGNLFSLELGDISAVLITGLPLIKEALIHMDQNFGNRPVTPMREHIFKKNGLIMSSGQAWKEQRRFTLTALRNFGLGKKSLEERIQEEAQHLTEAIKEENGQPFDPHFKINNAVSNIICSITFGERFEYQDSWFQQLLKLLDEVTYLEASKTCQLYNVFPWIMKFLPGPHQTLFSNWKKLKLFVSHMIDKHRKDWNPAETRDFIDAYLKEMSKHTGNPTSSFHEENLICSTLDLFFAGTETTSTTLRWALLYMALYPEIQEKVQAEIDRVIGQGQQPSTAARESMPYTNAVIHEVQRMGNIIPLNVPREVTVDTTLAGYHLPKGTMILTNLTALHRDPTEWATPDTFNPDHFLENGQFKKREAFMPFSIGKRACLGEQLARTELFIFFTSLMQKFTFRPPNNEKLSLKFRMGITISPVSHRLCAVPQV

[2] = biological target: T1, CYP2J2; test: in vitro; remark: listed apart in the source
[3] = biological target: T2, Cytochrome P450 2C8 (Homo sapiens, UniProt P10632)
T2 sequence (P10632 whole entry): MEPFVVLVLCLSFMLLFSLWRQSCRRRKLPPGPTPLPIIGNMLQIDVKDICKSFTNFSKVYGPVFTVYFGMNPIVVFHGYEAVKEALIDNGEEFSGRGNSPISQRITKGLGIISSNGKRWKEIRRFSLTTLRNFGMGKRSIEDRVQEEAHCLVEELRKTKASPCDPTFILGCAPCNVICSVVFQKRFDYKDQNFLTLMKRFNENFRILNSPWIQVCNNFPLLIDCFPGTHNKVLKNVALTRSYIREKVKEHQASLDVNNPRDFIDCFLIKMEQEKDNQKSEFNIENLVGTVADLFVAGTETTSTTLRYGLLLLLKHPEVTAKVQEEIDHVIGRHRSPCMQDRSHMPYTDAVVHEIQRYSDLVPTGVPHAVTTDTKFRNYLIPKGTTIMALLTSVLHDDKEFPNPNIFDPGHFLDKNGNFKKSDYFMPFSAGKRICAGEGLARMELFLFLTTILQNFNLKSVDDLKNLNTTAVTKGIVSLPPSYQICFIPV

[4] = biological target: Cytochrome P450 2C19 (Homo sapiens, UniProt P33261)
[5] = biological target: Cytochrome P450 2D6 (Homo sapiens, UniProt P10635)
[6] = biological target: Cytochrome P450 2C9 (Homo sapiens, UniProt P11712)
[7] = biological target: T3, Cytochrome P450 1A2 (Homo sapiens, UniProt P05177)
T3 sequence (P05177 whole entry): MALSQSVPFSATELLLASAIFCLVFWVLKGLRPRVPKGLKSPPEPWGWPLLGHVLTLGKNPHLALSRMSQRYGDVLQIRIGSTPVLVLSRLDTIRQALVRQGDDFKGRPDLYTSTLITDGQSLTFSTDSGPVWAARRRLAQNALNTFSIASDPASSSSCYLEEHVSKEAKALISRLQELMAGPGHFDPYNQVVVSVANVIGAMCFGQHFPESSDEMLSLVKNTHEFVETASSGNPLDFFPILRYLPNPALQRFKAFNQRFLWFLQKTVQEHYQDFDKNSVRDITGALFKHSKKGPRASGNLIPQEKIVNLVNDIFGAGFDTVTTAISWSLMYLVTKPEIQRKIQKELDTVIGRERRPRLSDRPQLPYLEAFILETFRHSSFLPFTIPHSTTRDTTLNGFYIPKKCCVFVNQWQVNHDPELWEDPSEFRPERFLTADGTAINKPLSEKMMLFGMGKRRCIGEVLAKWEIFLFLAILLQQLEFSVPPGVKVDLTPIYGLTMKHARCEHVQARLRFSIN

[8] = biological target: T4, Cytochrome P450 2J2 (Homo sapiens, UniProt P51589); test: Drug metabolism in human liver microsomes assessed as CYP2J2-mediated compound formation treated with amiodarone at 1 uM after 5 to 45 mins by LC-MS/MS analysis; format: ADME
T4 sequence (P51589 whole entry): T1 sequence (P51589 whole entry)

[9] = Retention time in potassium phosphate buffer treated with amiodarone hydrochloride at 30 uM by HPLC analysis; format: physicochemical
[10] = biological target: T4, Cytochrome P450 2J2; test: Drug metabolism assessed as recombinant CYP2J2 (unknown origin)-mediated compound formation treated with amiodarone at 1 uM after 5 to 45 mins by LC-MS/MS analysis; format: ADME; conditions: recombinant enzyme
Summary of the method: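 Preincubated, then started with NADPH-regenerating system (1 mM NADPH final). Aliquots taken at 0, 5, 10, 20, 30, 45 min and quenched in acetonitrile with internal standard. No-NADPH controls included. Products measured by LC-MS/MS.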

[11] = recombinant CYP2J2, probe terfenadine (hydroxylation)
[12] = recombinant CYP2J2, probe astemizole (O-demethylation)

Chain of Cytochrome P450 2C19 (P33261 whole entry): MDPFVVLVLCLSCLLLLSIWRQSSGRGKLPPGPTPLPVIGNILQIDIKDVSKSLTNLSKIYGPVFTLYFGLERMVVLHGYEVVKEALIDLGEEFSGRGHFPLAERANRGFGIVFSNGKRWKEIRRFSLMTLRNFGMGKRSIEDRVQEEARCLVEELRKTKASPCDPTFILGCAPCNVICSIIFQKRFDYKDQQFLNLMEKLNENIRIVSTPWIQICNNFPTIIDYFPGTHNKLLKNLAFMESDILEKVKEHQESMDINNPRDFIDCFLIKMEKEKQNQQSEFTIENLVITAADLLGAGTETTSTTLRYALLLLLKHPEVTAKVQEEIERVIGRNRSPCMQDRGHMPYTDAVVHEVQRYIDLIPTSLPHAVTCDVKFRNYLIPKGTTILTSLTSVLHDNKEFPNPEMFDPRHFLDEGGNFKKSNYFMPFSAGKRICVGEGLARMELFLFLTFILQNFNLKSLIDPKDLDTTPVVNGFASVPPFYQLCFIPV
Chain of Cytochrome P450 2C9 (P11712 whole entry): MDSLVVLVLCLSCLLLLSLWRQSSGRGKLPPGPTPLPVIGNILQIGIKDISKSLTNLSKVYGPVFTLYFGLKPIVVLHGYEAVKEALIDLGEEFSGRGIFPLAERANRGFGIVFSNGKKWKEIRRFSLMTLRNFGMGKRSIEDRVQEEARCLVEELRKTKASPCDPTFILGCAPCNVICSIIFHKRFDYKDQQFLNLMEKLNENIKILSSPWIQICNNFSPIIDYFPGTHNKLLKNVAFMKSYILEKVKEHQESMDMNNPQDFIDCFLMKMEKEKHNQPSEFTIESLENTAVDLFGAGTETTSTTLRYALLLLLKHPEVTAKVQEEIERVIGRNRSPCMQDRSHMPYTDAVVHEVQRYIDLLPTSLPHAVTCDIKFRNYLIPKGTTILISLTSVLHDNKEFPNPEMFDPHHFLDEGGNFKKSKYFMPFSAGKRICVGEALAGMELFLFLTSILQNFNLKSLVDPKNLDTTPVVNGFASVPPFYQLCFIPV
Chain of Cytochrome P450 2D6 (P10635 whole entry): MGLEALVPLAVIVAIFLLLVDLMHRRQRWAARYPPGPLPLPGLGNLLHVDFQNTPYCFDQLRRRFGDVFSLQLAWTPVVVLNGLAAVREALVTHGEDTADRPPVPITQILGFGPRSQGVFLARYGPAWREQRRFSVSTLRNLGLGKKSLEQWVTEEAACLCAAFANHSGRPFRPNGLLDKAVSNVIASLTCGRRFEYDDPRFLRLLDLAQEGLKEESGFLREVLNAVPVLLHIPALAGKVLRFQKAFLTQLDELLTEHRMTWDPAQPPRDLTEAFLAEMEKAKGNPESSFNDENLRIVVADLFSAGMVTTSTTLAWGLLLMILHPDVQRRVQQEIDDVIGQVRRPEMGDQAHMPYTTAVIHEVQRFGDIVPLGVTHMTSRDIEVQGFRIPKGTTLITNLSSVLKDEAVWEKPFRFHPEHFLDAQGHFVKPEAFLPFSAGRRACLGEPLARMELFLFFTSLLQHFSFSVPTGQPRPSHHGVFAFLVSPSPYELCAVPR

| SMILES | activity at 5 min, 30 µM [1, 11] [%] | IC50 [3] [µM] | activity at 5 min, 30 µM [2, 12] [%] | also measured |
| --- | --- | --- | --- | --- |
| CN(C)CCC=C1c2ccccc2C=Cc2ccccc21 [CYCLOBENZAPRINE] | – | – | – | activity at 5 min, 30 µM ([1]; recombinant enzyme): 48.9%; activity at 5 min, 30 µM ([2]; recombinant enzyme): 65.9% |
| CC/C(=C(\c1ccccc1)c1ccc(OCCN(C)C)cc1)c1ccccc1 [TAMOXIFEN] | 11.5 | 14.3 | 9.1 | – |
| Clc1ccccc1C(c1ccccc1)(c1ccccc1)n1ccnc1 [CLOTRIMAZOLE] | 14.1 | – | 5.6 | IC50 [4]: 7.41 µM; IC50 [5]: 0.883 µM; IC50 [6]: 0.136 µM |
| COC(=O)C1=C(C)NC(C)=C(C(=O)OCCN(C)Cc2ccccc2)C1c1cccc([N+](=O)[O-])c1 (stereo not drawn) [NICARDIPINE] | – | – | – | activity at 5 min, 30 µM ([1]; recombinant enzyme): 8.9%; activity at 5 min, 30 µM ([2]; recombinant enzyme): 5.8% |
| Clc1ccc(COC(Cn2ccnc2)c2ccc(Cl)cc2Cl)c(Cl)c1 (stereo not drawn) [MICONAZOLE] | 3.4 | – | 10.1 | – |
| CC(C)COCC(CN(Cc1ccccc1)c1ccccc1)N1CCCC1 (stereo not drawn) [BEPRIDIL] | – | > 30 | – | IC50 [5]: > 30 µM; IC50 [7]: > 30 µM |
| Cc1c(OCC(F)(F)F)ccnc1C[S+]([O-])c1nc2ccccc2[nH]1 (stereo not drawn) [LANSOPRAZOLE] | 0.7 | 5.75 | 71.1 | IC50 [4]: 13.4 µM; IC50 [5]: 2.9 µM; IC50 [6]: 19.2 µM; IC50 [7]: 6.46 µM |
| CCOC(=O)[C@H](CCc1ccccc1)N[C@@H](C)C(=O)N1Cc2ccccc2C[C@H]1C(=O)O | 51.4 | – | 64.1 | – |
| CCC(=O)C(CC(C)N(C)C)(c1ccccc1)c1ccccc1 (stereo not drawn) [METHADONE] | 43 | – | 123 | – |
| CNCCC(Oc1ccc(C(F)(F)F)cc1)c1ccccc1 (stereo not drawn) [FLUOXETINE] | – | – | – | activity at 5 min, 30 µM ([1]; recombinant enzyme): 44.3%; activity at 5 min, 30 µM ([2]; recombinant enzyme): 87% |
| O=c1c(O)c(-c2ccc(O)c(O)c2)oc2cc(O)cc(O)c12 [QUERCETIN] | 29.8 | – | 44.7 | IC50 [5]: 18.8 µM |
| O[C@@H](c1cc(C(F)(F)F)nc2c(C(F)(F)F)cccc12)[C@H]1CCCCN1 (relative stereo) [(S,R)-MEFLOQUINE] | 22.4 | > 30 | 44.6 | – |
| O=C(CCCN1CCC(O)(c2ccc(Cl)cc2)CC1)c1ccc(F)cc1 [HALOPERIDOL] | 15.6 | – | 14.7 | – |
| CCCSc1ccc2nc(NC(=O)OC)[nH]c2c1 [ALBENDAZOLE] | – | > 30 | – | IC50 [4]: > 30 µM; IC50 [5]: > 30 µM; IC50 [6]: > 30 µM; IC50 [7]: > 30 µM |
| CCCC1O[C@@H]2C[C@H]3[C@@H]4CCC5=CC(=O)C=C[C@]5(C)[C@H]4[C@@H](O)C[C@]3(C)[C@]2(C(=O)CO)O1 (stereo partly drawn) [BUDESONIDE] | 50.8 | – | – | – |
| COCCCC/C(=N\OCCN)c1ccc(C(F)(F)F)cc1 [FLUVOXAMINE] | 48.7 | – | 54.4 | – |

| SMILES | activity at 5 min, 30 µM [1, 11] [%] | IC50 [3] [µM] | activity at 5 min, 30 µM [2, 12] [%] | also measured |
| --- | --- | --- | --- | --- |
| CC(=O)N1CCN(c2ccc(OCC3COC(Cn4ccnc4)(c4ccc(Cl)cc4Cl)O3)cc2)CC1 (stereo not drawn) [KETOCONAZOLE] | 5.8 | – | 5.4 | – |
| CCN(CC)CCOc1c(I)cc(C(=O)c2c(CCCCO)oc3ccccc23)cc1I | – | – | – | Drug metabolism [8]: metabolite_detected; Retention_time [9]: 12.7 min; Drug metabolism [10]: metabolite_detected |
| CCN(CC)Cc1cc(Nc2ccnc3cc(Cl)ccc23)ccc1O [AMODIAQUINE] | 22.5 | – | 7.7 | – |
| CCN(CC)CCOc1ccc(C(=C(Cl)c2ccccc2)c2ccccc2)cc1 [CLOMIPHENE] | 44.2 | – | 109 | – |
| CSc1ccc2c(c1)N(CCC1CCCCN1C)c1ccccc1S2 (stereo not drawn) [THIORIDAZINE] | 51.7 | – | 12.9 | – |
| COC(=O)C1=C(C)NC(C)=C(C(=O)OC(C)C)C1c1cccc2nonc12 (stereo not drawn) [ISRADIPINE] | 23.7 | – | 13.6 | IC50 [7]: 28.3 µM |
| CC[C@H](C)C(=O)O[C@H]1C[C@@H](C)C=C2C=C[C@H](C)[C@H](CC[C@@H]3C[C@@H](O)CC(=O)O3)[C@H]21 [LOVASTATIN] | 37.7 | – | 13.6 | – |
| O=c1[nH]c2ccccc2n1CCCN1CCC(n2c(=O)[nH]c3cc(Cl)ccc32)CC1 [DOMPERIDONE] | 43.5 | – | 50.5 | – |
| C#C[C@]1(O)CC[C@H]2[C@@H]3CCC4=Cc5oncc5C[C@]4(C)[C@H]3CC[C@@]21C [DANAZOL] | 1.6 | 1.95 | 8 | IC50 [7]: > 30 µM |
| O=c1[nH]c2ccccc2n1C1CCN(CCCC(c2ccc(F)cc2)c2ccc(F)cc2)CC1 [PIMOZIDE] | 27.3 | > 30 | 6.6 | IC50 [7]: > 30 µM |
| Fc1ccc([C@@H]2CCNC[C@H]2COc2ccc3c(c2)OCO3)cc1 [PAROXETINE HYDROCHLORIDE] | 31.6 | > 30 | 39 | IC50 [6]: > 30 µM; IC50 [7]: 5.33 µM |
| CCOC(=O)N1CCC(=C2c3ccc(Cl)cc3CCc3cccnc32)CC1 [LORATADINE] | – | 2.95 | – | activity at 5 min, 30 µM ([1]; recombinant enzyme): 11.4%; activity at 5 min, 30 µM ([2]; recombinant enzyme): 4% |
| COc1ccc(CCN(C)CCCC(C#N)(c2ccc(OC)c(OC)c2)C(C)C)cc1OC (stereo not drawn) | 1.3 | – | 69.1 | IC50 [7]: > 30 µM |
| CNCCC=C1c2ccccc2CCc2ccccc21 [NORTRIPTYLINE] | – | – | – | activity at 5 min, 30 µM ([1]; recombinant enzyme): 45.3%; activity at 5 min, 30 µM ([2]; recombinant enzyme): 70.1% |
| Cc1ccccc1C(OCCN(C)C)c1ccccc1 (stereo not drawn) [ORPHENADRINE] | 1.2 | > 30 | 102 | IC50 [4]: 24.2 µM; IC50 [6]: > 30 µM; IC50 [7]: > 30 µM |
| COc1ccc2[nH]c([S+]([O-])Cc3ncc(C)c(OC)c3C)nc2c1 (stereo not drawn) [OMEPRAZOLE] | 46.1 | – | 70.5 | – |
